In PubChem BioAssay AID588570 (Sanford-Burnham Center for Chemical Genomics, 2011):
pIC50: −log10 of the molar value. Activity calls are given as the source filed them.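 How the source made its calls: active means mean IC50 at or below 20 µM in a cell killing test; inactive means the rest.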

test system: CHO-XBP1 cytotoxicity, ATPlite luminescence, 6 h; assay: cytotoxicity in CHO-XBP1 reporter cells, SAR follow-up, cytotoxicity control for UPR apoptotic arm activator project, cell-based, 6 h exposure, ATPlite luminescence (AID 588570)
Outline: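 Test system: CHO-XBP1 cells / Technique: ATP-based luminescence with ATPLite 1-Step reagent / Medium: F12 plus 10% FBS / Doses: dose-response series, DMSO ≤1% / Incubation: 16-18 h attachment, 6 h exposure, 37 °C, 5% CO2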

Structure (SMILES) | IC50 | pIC50
O=C(Nc1ccc(S(=O)(=O)C2CCCCC2)cc1)c1ccc([N+](=O)[O-])o1 | > 80 µM (inactive) | 
O=C(Nc1nc2cccc(F)c2s1)c1ccccn1 |  | 5.15
O=C(Nc1ccc(S(=O)(=O)N2CCCC2)cc1)c1ccc([N+](=O)[O-])o1 | 74.6 µM (inactive) | 
CC1(C)CCN(S(=O)(=O)c2ccc(NC(=O)c3ccc([N+](=O)[O-])o3)cc2)CC1 | > 80 µM (inactive) | 
O=C(Nc1ccc(S(=O)(=O)C2CCOCC2)cc1)c1ccc([N+](=O)[O-])o1 | > 80 µM (inactive) | 
O=C(Nc1ccc(S(=O)(=O)N2CCCCC2)cc1)c1ccc([N+](=O)[O-])o1 | > 80 µM (inactive) | 
O=C(Nc1ccc(S(=O)(=O)N2CCC(O)CC2)cc1)c1ccc([N+](=O)[O-])o1 | > 80 µM (inactive) | 
O=C(Nc1nc2c(F)ccc(F)c2s1)c1ccccn1 | 32.3 µM (inactive) | 
O=C(Nc1nc2ccc(F)c(F)c2s1)c1ccccn1 |  | 4.85
O=C(Nc1ccc(S(=O)(=O)N2CCNCC2)cc1)c1ccc([N+](=O)[O-])o1 | > 80 µM (inactive) | 
O=C(Nc1nc2cc(F)c(F)cc2s1)c1ccccn1 |  | 5.29
O=C(Nc1nc2c(Cl)cc(Cl)cc2s1)c1ccccn1 | > 80 µM (inactive) | 
Cc1cc(C)c2nc(NC(=O)c3ccccn3)sc2c1 |  | 4.82
O=C(Nc1nc2ccc(C(F)(F)F)cc2s1)c1ccccn1 |  | 5.34
O=C(Nc1nc2c(F)c(F)ccc2s1)c1ccccn1 |  | 5.37
CC1CN(S(=O)(=O)c2ccc(NC(=O)c3ccc([N+](=O)[O-])o3)cc2)CC(C)O1 (stereo not given) | > 80 µM (inactive) | 
O=C(Nc1ccc(S(=O)(=O)N2CCC(F)CC2)cc1)c1ccc([N+](=O)[O-])o1 | > 80 µM (inactive) | 
O=C(Nc1nc2c(F)cccc2s1)c1ccccn1 |  | 5.39
O=C(Nc1ccc(S(=O)(=O)N2CCOCC2)cc1)c1ccc([N+](=O)[O-])o1 | > 80 µM (inactive) | 
CC(C)(C)C1CCN(S(=O)(=O)c2ccc(NC(=O)c3ccc([N+](=O)[O-])o3)cc2)CC1 | > 80 µM (inactive) | 
O=C(Nc1nc2cc(F)ccc2s1)c1ccccn1 |  | 5.58
O=C(Nc1nc2cc(F)cc(F)c2s1)c1ccccn1 |  | 5.03
O=C(Nc1nc2ccc(Cl)cc2s1)c1ccccn1 |  | 5.42
CC1CCN(S(=O)(=O)c2ccc(NC(=O)c3ccc([N+](=O)[O-])o3)cc2)CC1 | > 80 µM (inactive) | 
O=C(Nc1ccc(S(=O)(=O)c2ccccc2)cc1)c1ccc([N+](=O)[O-])o1 | > 80 µM (inactive) | 
O=C(Nc1ccc(S(=O)(=O)N2CCC3(CCCCC3)CC2)cc1)c1ccc([N+](=O)[O-])o1 | > 80 µM (inactive) | 
O=C(Nc1ccc(S(=O)(=O)N2CCOCC2)cc1)c1ccc([N+](=O)[O-])s1 | > 80 µM (inactive) | 
O=C(Nc1nc2ccc(F)cc2s1)c1ccccn1 |  | 5.32
O=C(Nc1ccc(S(=O)(=O)N2CCC(Cl)CC2)cc1)c1ccc([N+](=O)[O-])o1 | > 80 µM (inactive) | 
O=C(Nc1nc2c(F)cc(F)cc2s1)c1ccccn1 |  | 4.97
